Our source for the Concentration and MIC values is ChEMBL document CHEMBL1129261, “De novo antimicrobial peptides with low mammalian cell toxicity” (1996).

The species named for one assay is Mus musculus. Put plainly: (§1) Compound was tested for sublethal concentrations in 3T3 mouse fibroblast lysis. Type of assay: functional. In a few lines: (§2)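 Mouse 3T3 fibroblast monolayers, 1 day old (about 1 × 10^4 cells/well), in MEM. Peptide applied as 2-fold serial dilutions in MEM, 30 min at 37 °C alongside untreated controls. Cells then stained with 0.2% trypan blue and viewed by light microscopy. Sublethal dose is the highest dilution in which only 1-10 adherent cells stay unstained.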

A further assay is filed under the species Homo sapiens. The assay is described as follows: Compound was measured for sublethal concentrations (uM) in Human erythrocytes. The assay is classed as functional. In a few lines:
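Human erythrocytes (1 × 10^5 per well) incubated at 37 °C for 30 min with peptide. Peptide was dissolved in serum-free MEM and diluted 2-fold serially. Sublethal concentration is the highest dilution […]. A "greater than" entry means slight hemolysis at the highest concentration tested.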

The test system of the next assay is Pseudomonas aeruginosa. Put plainly: Compound was evaluated for antibacterial activity against Pseudomonas aeruginosa. Type of assay: functional. The essentials: (§3)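 Broth microdilution MIC against E. coli ATCC 25922, P. aeruginosa ATCC 27853, S. aureus ATCC 25723. Cultures grown to midlog phase in nutrient broth, standardized to 0.5 McFarland, diluted to 5 × 10^4 cells per well. Equal volume of peptide added, 1:2 serial dilutions giving 256-2 µg/mL in medium. MIC is the lowest concentration with no turbidity […]. Median of three to seven tests.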

For a further assay, the system named is Staphylococcus aureus. Put plainly: Compound was evaluated for antibacterial activity against Staphylococcus aureus. The assay is classed as functional. In a few lines: as §3
Another assay concerns Escherichia coli. Put plainly: Compound was evaluated for antibacterial activity against Escherichia coli. The assay is classed as functional. The essentials: as §3
The subject of a further assay is NIH3T3. Described as §1. Type of assay: functional, cell-based. The essentials: as §2

Converted amounts (≈) assume the structure as drawn.

In general, MIC refers to the lowest concentration found to suppress growth. Read a high MIC as weaker potency. Turning to `CC(C)C[C@H](NC(=O)[C@H](CCCCN)NC(=O)[C@H](CCCCN)NC(=O)[C@H](C)NC(=O)[C@H](CC(C)C)NC(=O)[C@H](CCCCN)NC(=O)[C@H](C)NC(=O)[C@H](CC(C)C)NC(=O)[C@H](CCCCN)NC(=O)[C@H](CCCCN)NC(=O)[C@H](C)NC(=O)[C@H](CC(C)C)NC(=O)[C@H](CCCCN)NC(=O)[C@H](C)NC(=O)[C@H](CC(C)C)NC(=O)[C@H](CCCCN)NC(=O)[C@H](CCCCN)NC(=O)[C@H](C)NC(=O)[C@H](CC(C)C)NC(=O)[C@@H](N)CCCCN)C(=O)N[C@@H](C)C(=O)O`, the Concentration in the assay listed under Mus musculus was 11 µM; in the assay filed under Homo sapiens, > 250 µM. Besides, the MIC with Pseudomonas aeruginosa, against Staphylococcus aureus and in the assay with Escherichia coli was 4 µM (≈ 9.11 µg/mL) in each case.

For the molecule `CC(C)C[C@H](NC(=O)[C@H](C)NC(=O)[C@H](CCCCN)NC(=O)[C@H](CC(C)C)NC(=O)[C@H](C)NC(=O)[C@H](CCCCN)NC(=O)[C@H](CCCCN)NC(=O)[C@H](CC(C)C)NC(=O)[C@H](C)NC(=O)[C@H](CCCCN)NC(=O)[C@H](CC(C)C)NC(=O)[C@H](C)NC(=O)[C@H](CCCCN)NC(=O)[C@H](CCCCN)NC(=O)[C@H](CC(C)C)NC(=O)[C@H](C)NC(=O)[C@H](CCCCN)NC(=O)[C@H](CC(C)C)NC(=O)[C@H](C)NC(=O)[C@@H](N)CCCCN)C(=O)N[C@@H](CCCCN)C(=O)O`, the Concentration with NIH3T3 was 11 µM. Moreover, the minimum inhibitory concentration (MIC) in the assay with Pseudomonas aeruginosa is 4 µM (≈ 9.11 µg/mL); with Staphylococcus aureus, 8 µM (≈ 18.2 µg/mL); with Escherichia coli it was 4 µM (≈ 9.11 µg/mL).

In the case of `CC(C)C[C@H](NC(=O)[C@H](CCCCN)NC(=O)[C@H](C)NC(=O)[C@H](CC(C)C)NC(=O)[C@H](CCCCN)NC(=O)[C@H](CCCCN)NC(=O)[C@H](C)NC(=O)[C@H](CC(C)C)NC(=O)[C@H](CCCCN)NC(=O)[C@H](C)NC(=O)[C@H](CC(C)C)NC(=O)[C@H](CCCCN)NC(=O)[C@H](CCCCN)NC(=O)[C@H](C)NC(=O)[C@H](CC(C)C)NC(=O)[C@H](CCCCN)NC(=O)[C@H](C)NC(=O)[C@H](CC(C)C)NC(=O)[C@@H](N)CCCCN)C(=O)N[C@@H](C)C(=O)N[C@@H](CCCCN)C(=O)O`, the Concentration in the assay filed under Mus musculus was 9 µM; in the assay listed under Homo sapiens, > 520 µM. In addition, the MIC in the assay on Pseudomonas aeruginosa, against Staphylococcus aureus and in the assay on Escherichia coli was 4 µM (≈ 9.11 µg/mL) in each case.

`CC(C)C[C@H](NC(=O)[C@H](CCCCN)NC(=O)[C@H](C)NC(=O)[C@H](CC(C)C)NC(=O)[C@H](CCCCN)NC(=O)[C@H](CCCCN)NC(=O)[C@H](C)NC(=O)[C@H](CC(C)C)NC(=O)[C@H](CCCCN)NC(=O)[C@H](C)NC(=O)[C@H](CC(C)C)NC(=O)[C@@H](N)CCCCN)C(=O)N[C@@H](C)C(=O)N[C@@H](CCCCN)C(=O)O`: the values for the Concentration in the assay listed under Mus musculus and in the assay listed under Homo sapiens were > 517 µM and > 750 µM, respectively. The MIC in the assay with Pseudomonas aeruginosa, against Staphylococcus aureus and against Escherichia coli was 6 µM (≈ 9.14 µg/mL) each time.

In the case of `CC[C@H](C)[C@H](NC(=O)CN)C(=O)NCC(=O)N[C@@H](C)C(=O)N[C@H](C(=O)N[C@@H](CC(C)C)C(=O)N[C@@H](CCCCN)C(=O)N[C@H](C(=O)N[C@@H](CC(C)C)C(=O)N[C@H](C(=O)N[C@H](C(=O)NCC(=O)N[C@@H](CC(C)C)C(=O)N1CCC[C@H]1C(=O)N[C@@H](C)C(=O)N[C@@H](CC(C)C)C(=O)N[C@H](C(=O)N[C@@H](CO)C(=O)N[C@@H](Cc1c[nH]c2ccccc12)C(=O)N[C@H](C(=O)N[C@@H](CCCCN)C(=O)N[C@@H](CCCNC(=N)N)C(=O)N[C@@H](CCCCN)C(=O)N[C@@H](CCCNC(=N)N)C(=O)N[C@@H](CCC(N)=O)C(=O)N[C@@H](CCC(N)=O)C(N)=O)[C@@H](C)CC)[C@@H](C)CC)[C@@H](C)O)[C@@H](C)O)C(C)C)C(C)C`, the Concentration in the assay filed under Mus musculus and in the assay filed under Homo sapiens was 1 µM each time.

As for H-GIGKFLHSAKKFGKAFVGEIMNS-NH2, the Concentration in the assay filed under Mus musculus is 60 µM; in the assay listed under Homo sapiens, > 460 µM. The values for the MIC in the assay with Pseudomonas aeruginosa, with Staphylococcus aureus and in the assay with Escherichia coli were 5 µM, 19 µM and 10 µM, respectively.

Turning to H-KAAKKAAKAAKKAA-OH, the Concentration is > 525 µM in the assay listed under Mus musculus and > 670 µM in the assay listed under Homo sapiens. The results for the MIC in the assay on Staphylococcus aureus and in the assay with Escherichia coli were > 256 µM and 47 µM, respectively.

Turning to H-KAAKKAAKAAKKAAKAAKKAA-OH, the Concentration is > 440 µM in the assay filed under Mus musculus and > 1630 µM in the assay listed under Homo sapiens. Further, the MIC in the assay with Staphylococcus aureus and against Escherichia coli was 8 µM each time.

On to H-KLAKKLA-OH, for which the MIC against Pseudomonas aeruginosa, with Staphylococcus aureus and in the assay on Escherichia coli was > 100 µM in each case.

With H-KLAKKLAKLAKKLA-OH, the Concentration in the assay filed under Mus musculus was > 272 µM; in the assay listed under Homo sapiens, > 750 µM. The MIC in the assay with Pseudomonas aeruginosa was found to be 3 µM; with Staphylococcus aureus it was 6 µM; in the assay with Escherichia coli it was 6 µM.

As to H-KLAKLAK-OH, the MIC against Pseudomonas aeruginosa, against Staphylococcus aureus and against Escherichia coli was > 95 µM each time.

H-KLGKKLGKLGKKLG-OH: in the assay filed under Homo sapiens, the Concentration was > 780 µM. Further, the minimum inhibitory concentration (MIC) against Staphylococcus aureus and in the assay on Escherichia coli was 22 µM each time.

For H-KLGKKLGKLGKKLGKLGKKLG-OH, the figures for the Concentration in the assay filed under Mus musculus and in the assay filed under Homo sapiens were > 393 µM and > 570 µM, respectively. In addition, the minimum inhibitory concentration (MIC) against Pseudomonas aeruginosa, against Staphylococcus aureus and with Escherichia coli was 4 µM each time.
